Reference: paper PMC10228392 (mAbs, 2023)
Positions count from the first letter of the chain named. Numbers in names are those of the source.

How the values were obtained:
α-caff VHH = system: α-caff VHH; set-up: species or system llama; conditions: binding to anti-caffeine VHH
Summary of the method: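 Anti-caffeine VHH was dialysed overnight against PBS pH 7.4. Test compound at 50 µM in the syringe was titrated into 10 µM VHH in the cell at 25°C, as 27 injections of 10 µL.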

[1] = Guanidinium hydrochloride chemical unfolding by circular dichroism; type: physicochemical; conditions: 25°C
[2] = biological target: anti-caffeine VHH produced through grafting CDR regions (Caffgraft); assay: ITC
[3] = biological target: anti-caffeine VHH produced through grafting CDR regions (Caffgraft); assay: AUC
VHH:VHH dimer = assay: Analytical ultracentrifugation, sedimentation equilibrium; type: binding; conditions: with vs without stoichiometric caffeine
Summary of the method: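 Sedimentation equilibrium on tag-free, E. coli-expressed anti-caffeine VHH (WT, and F47R with caffeine) at 3, 10 and 30 µM, alone or with stoichiometric caffeine (1.5, 5, 15 µM), at 20°C. Cells were spun 24 h at 27,000, 32,000 and 44,000 rpm and scanned at 294, 260 and 236 nm. All speeds and concentrations were analysed globally: a single-exponential fit gave weight-averaged MW, then a monomer-dimer fit gave assembly constants.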

[4] = biological target: anti-caffeine VHH produced through grafting CDR regions (Caffgraft); assay: AUC; remark: listed apart in the source
[5] = Isothermal titration calorimetry
Summary of the method: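 Single arginine interface variants were made by site-directed mutagenesis and expressed in E. coli, and the tag was removed. For low-affinity binding (Turnbull method), 1 mM caffeine was titrated into 100 µM VHH variant, with stoichiometry fixed at n = 0.5 in the fit. Protein concentration came from ε280 30,035 M−1 cm−1 (F47R, V104R) or 28,545 M−1 cm−1 (Y106R).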

Molecule: Cn1c(=O)c2c(ncn2CC(=O)O)n(C)c1=O [theophylline-7-acetic acid]
- ΔΔG° penalty (loss in affinity) relative to caffeine (α-caff VHH): ~1.5 kcal/mol

B1: anti-caffeine VHH produced through grafting CDR regions (Caffgraft) (VHH)
VHH: QVQLVESGGGLVQAGGSLRLSCTASGRTGTIYSMAWFRQAPGKEREFLATVGWSSGITYYMDSVKGRFTISRDKGKNTVYLQMDSLKPEDTAVYYCTATRAYSVGYDYWGQGTQVTVSS
- loss of stability (ΔGu) relative to anti-RNase A VHH [1]: approximately 1.5 kcal/mol
- m-value ([1]; guanidinium hydrochloride): 2.62 ± 0.06 kcal mol^−1M^−1
- ΔGu ([1]; guanidinium hydrochloride, PBS pH 7.4, 10 μM VHH): 7.6 ± 0.2 kcal/mol
- Kd [2]: 13.1 µM
- Kd [3]: 23.5 µM
- stoichiometry N [3]: 2
- fold higher observed dimerization affinity on caffeine binding (VHH:VHH dimer): ~28 fold
- Kd [4]: 0.848 µM

B2: α-caff VHH-F47R: anti-caffeine VHH dimer interface variant with arginine at F47 (Kabat numbering) (antibody, V domains shown)
VH: B1 VHH with F47R
- ΔΔG° (weaker caffeine binding affinity than anti-caffeine VHH) [5]: > 5 kcal/mol
